What all share (type): functional
The subject of test [1] is RAW264.7. Kind of test: Anti-inflammatory activity in mouse RAW264.7 cells assessed as inhibition of LPS-induced TNFalpha secretion at 50 ug/ml preincubated for 1 hr followed by LPS stimulation for 23 hrs by ELISA relative to control. An outline of the steps:
(§1)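 RAW264.7 murine macrophages were grown in DMEM with 10% FBS at 37 °C in 5% CO2 and seeded at 5 × 10^5 to 80−90% confluence. Procyanidins in sterile water were added at 10, 50 or 100 μg/mL for 1 h. LPS (E. coli 0111:B4, 1 μg/mL) followed for 23 h. TNF-α in the collected medium was measured by ELISA and reported as % inhibition of LPS-dependent secretion.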

Test [2] deals with RAW264.7. Kind of test: Anti-inflammatory activity in mouse RAW264.7 cells assessed as inhibition of LPS-induced TNFalpha secretion at 100 ug/ml preincubated for 1 hr followed by LPS stimulation for 23 hrs by ELISA relative to control. An outline of the steps: as §1
Test [3] deals with RAW264.7. Kind of test: Anti-inflammatory activity in mouse RAW264.7 cells assessed as inhibition of LPS-induced TNFalpha secretion at 10 ug/ml preincubated for 1 hr followed by LPS stimulation for 23 hrs by ELISA relative to control. A digest of the protocol:
as §1

The structures appear in SMILES notation. Calls of active or inactive are those of the source. The calls are words filed in the database; no cut-off is given here.

For `Oc1cc(O)c2c(c1)O[C@@]1(c3ccc(O)c(O)c3)Oc3cc(O)c4c(c3[C@@H]2[C@H]1O)O[C@H](c1ccc(O)c(O)c1)[C@H](O)[C@H]4c1c(O)cc2c(c1O)[C@@H]1c3c(cc(O)c4c3O[C@H](c3ccc(O)c(O)c3)[C@@H](O)C4)O[C@](c3ccc(O)c(O)c3)(O2)[C@@H]1O`, in the test on RAW264.7 [1], the inhibition at 50 µg/mL worked out at 71.2%. For the same compound, the inhibition at 100 µg/mL in the test with RAW264.7 [2] amounted to 98.6%. For the same compound, in the test with RAW264.7 [3], the inhibition at 10 µg/mL was found to be 4.26%.
With `Oc1cc(O)c2c(c1)O[C@@]1(c3ccc(O)c(O)c3)Oc3cc(O)c4c(c3[C@@H]2[C@H]1O)O[C@@]1(c2ccc(O)c(O)c2)Oc2cc(O)c3c(c2[C@@H]4[C@H]1O)O[C@H](c1ccc(O)c(O)c1)[C@@H](O)C3`, the inhibition at 50 µg/mL with RAW264.7 [1] was determined as 78.8%. For the same compound, the inhibition at 100 µg/mL with RAW264.7 [2] came out at 100%. In addition, the inhibition at 10 µg/mL in the test with RAW264.7 [3] came to 6.28%.
On to `Oc1cc(O)c2c(c1)O[C@@]1(c3ccc(O)c(O)c3)Oc3cc(O)c4c(c3[C@@H]2[C@H]1O)O[C@H](c1ccc(O)c(O)c1)[C@H](O)[C@H]4c1c(O)cc2c(c1O)C[C@H](O)[C@@H](c1ccc(O)c(O)c1)O2`, for which the inhibition at 50 µg/mL in the test on RAW264.7 [1] stood at 99.4%. In addition, the inhibition at 100 µg/mL with RAW264.7 [2] stood at 100%. The inhibition at 10 µg/mL in the test on RAW264.7 [3] worked out at 28.6%.
With `Oc1cc(O)c2c(c1)O[C@@H](c1ccc(O)c(O)c1)[C@@H](O)[C@H]2c1c(O)cc(O)c2c1O[C@@]1(c3ccc(O)c(O)c3)Oc3cc(O)c4c(c3[C@@H]2[C@H]1O)O[C@H](c1ccc(O)c(O)c1)[C@@H](O)C4`, the inhibition result in the test with RAW264.7 [2] was “inactive”.
On to `Oc1cc(O)c2c(c1)O[C@@]1(c3ccc(O)c(O)c3)Oc3cc(O)c4c(c3[C@@H]2[C@H]1O)O[C@H](c1ccc(O)c(O)c1)[C@H](O)[C@H]4c1c(O)cc2c(c1O)[C@@H]1c3c(cc(O)c4c3O[C@H](c3ccc(O)c(O)c3)[C@H](O)C4)O[C@](c3ccc(O)c(O)c3)(O2)[C@@H]1O`, for which, in the test on RAW264.7 [1], the inhibition at 50 µg/mL is 100%. Further, in the test on RAW264.7 [2], the inhibition at 100 µg/mL came to 100%. In the test with RAW264.7 [3], the inhibition at 10 µg/mL came out at 82.2%.
For the compound `Oc1cc(O)c2c(c1)O[C@H](c1ccc(O)c(O)c1)[C@H](O)[C@H]2c1c(O)cc2c(c1O)[C@@H]1c3c(cc(O)c4c3O[C@H](c3ccc(O)c(O)c3)[C@@H](O)C4)O[C@](c3ccc(O)c(O)c3)(O2)[C@@H]1O`, the inhibition at 50 µg/mL in the test with RAW264.7 [1] worked out at 89.7%. Besides, the inhibition at 100 µg/mL in the test with RAW264.7 [2] came out at 100%. Further, the inhibition at 10 µg/mL with RAW264.7 [3] stood at 0%.
On to `Oc1cc(O)c2c(c1)O[C@@]1(c3ccc(O)c(O)c3)Oc3cc(O)c4c(c3[C@@H]2[C@H]1O)O[C@H](c1ccc(O)c(O)c1)[C@@H](O)C4`, for which, in the test on RAW264.7 [2], the inhibition result was “inactive”.
